Reference: ChEMBL document CHEMBL1153083, “Antiprotozoal, anticancer and antimicrobial activities of dihydroartemisinin acetal dimers and monomers” (Bioorg Med Chem, 2009)
pIC50: −log10 of the molar value.

Assays:
[1] = Selectivity index, ratio of TC50 for african green monkey (Cercopithecus aethiops) Vero cells to IC50 for Plasmodium falciparum W2; format: toxicity, cell-based
Plasmodium falciparum [2] = experiment: Antiplasmodial activity against Plasmodium falciparum D6 infected in RBCs by parasitic LDH release assay; format: functional, organism-based
How it was run: (§1)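 Infected erythrocytes at 2% parasitemia and 2% hematocrit, in RPMI 1640 with 10% human serum and amikacin 60 μg/mL, were exposed to serial dilutions under N2/O2/CO2 (90:5:5) at 37°C for 72 h. LDH was read with Malstat reagent (30 min), then NBT/PES in the dark (60 min), stopped with 5% acetic acid, at 650 nm. IC50 came from percent growth dose-response curves.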

Plasmodium falciparum [3] = experiment: Antiplasmodial activity against Plasmodium falciparum W2 infected in RBCs by parasitic LDH release assay; format: functional, organism-based; how it was run: as §1
KB = experiment: Cytotoxicity against human KB cells after 48 hrs by neutral red assay; format: functional, cell-based; conditions: kb
How it was run: (§2)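 Cells seeded at 25,000 per well and incubated 24 h, then exposed to samples for 48 h. Viable cells were counted by neutral red, with DMSO as vehicle control. IC50 or TC50 values were derived from logarithmic plots of growth inhibition versus concentration.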

SK-OV-3 = experiment: Cytotoxicity against human SKOV3 cells after 48 hrs by neutral red assay; format: functional, cell-based; conditions: sk-ov-3; how it was run: as §2
Staphylococcus aureus = experiment: Antibacterial activity against methicillin-resistant Staphylococcus aureus ATCC 43300 by modified CLSI/NCCLS method; format: functional, organism-based
Vero = experiment: Toxicity against african green monkey Vero cells after 48 hrs by neutral red assay; format: cell-based; conditions: chlorocebus sabaeus, vero, 48 h; how it was run: as §2
Escherichia coli = experiment: Antibacterial activity against Escherichia coli ATCC 35218 by modified CLSI/NCCLS method; format: functional, organism-based; conditions: Escherichia coli, ATCC 35218; read-out: IC50
[4] = Selectivity index, ratio of TC50 for african green monkey (Cercopithecus aethiops) Vero cells to IC50 for Plasmodium falciparum D6; format: toxicity, cell-based
SK-MEL = experiment: Cytotoxicity against human SK-MEL cells after 48 hrs by neutral red assay; format: functional, cell-based; conditions: sk-mel; how it was run: as §2
BT-549 = experiment: Cytotoxicity against human BT549 cells after 48 hrs by neutral red assay; format: functional, cell-based; conditions: bt-549; how it was run: as §2
[5] = test system: Mycobacterium intracellulare; experiment: Antibacterial activity against Mycobacterium intracellular ATCC 23068 by Franzblau method; format: functional, organism-based
[6] = Toxicity against pig LLC-PK11 cells after 48 hrs by neutral red assay; format: cell-based, Sus scrofa; conditions: llc-pk11, 48 h; how it was run: as §2
Leishmania donovani = experiment: Antileishmanial activity against Leishmania donovani promastigotes after 48 hrs by alamar blue assay; format: functional, organism-based; conditions: Leishmania donovani, 48 h
Cryptococcus neoformans = experiment: Antifungal activity against Cryptococcus neoformans ATCC 90113 by modified CLSI/NCCLS method; format: functional, organism-based
Candida albicans = experiment: Antifungal activity against Candida albicans ATCC 90028 by modified CLSI/NCCLS method; format: functional, organism-based
Aspergillus fumigatus = experiment: Antifungal activity against Aspergillus fumigatus ATCC 90906 by modified CLSI/NCCLS method; format: functional, organism-based
Pseudomonas aeruginosa = experiment: Antibacterial activity against Pseudomonas aeruginosa ATCC 27853 by modified CLSI/NCCLS method; format: functional, organism-based
[7] = Cytotoxicity against human NCI60 cells after 48 hrs by neutral red assay; format: functional; conditions: NCI60, 48 h
[8] = Toxicity against african green monkey Vero cells; format: cell-based; conditions: chlorocebus sabaeus; how it was run: as §2

## C[C@H]1[C@@H](OCc2cc(O)cc(O[C@H]3O[C@@H]4O[C@@]5(C)CC[C@H]6[C@H](C)CC[C@@H]([C@H]3C)[C@@]46OO5)c2)O[C@@H]2O[C@@]3(C)CC[C@H]4[C@H](C)CC[C@@H]1[C@@]24OO3
[1]
  selectivity ratio: > 1700
Plasmodium falciparum [2]
  pIC50: 8.52
Plasmodium falciparum [3]
  pIC50: 8.38
KB
  IC50: Not Active
SK-OV-3
  IC50: Not Active
Staphylococcus aureus
  IC50: Not Active
Vero
  TC50: Not Active
Escherichia coli
  pIC50: 4.65
[4]
  selectivity ratio: > 2380
SK-MEL
  IC50: Not Active
BT-549
  IC50: Not Active
[5]
  IC50: Not Active
[6]
  TC50: Not Active
Leishmania donovani
  IC90: 32700 nM
Leishmania donovani; read-out: IC50
  pIC50: 5.23
Cryptococcus neoformans
  pIC50: 5.83
Candida albicans
  IC50: Not Active
Aspergillus fumigatus
  IC50: Not Active
Pseudomonas aeruginosa
  IC50: Not Active
[7]
  GI50: 24.5 nM
  TGI: 2820 nM
[7]; read-out: LC50 (the source's name)
  CC50: 15100 nM
[8]
  CC50: > 7070 nM
